# Results from ChEMBL document CHEMBL2331420, “Synthesis, cytotoxicity and antiplasmodial activity of novel ent-kaurane derivatives” (Eur J Med Chem, 2013).
# Counter-ions that a name gives are not always drawn.
# Legend:
# [1] = Growth inhibition against human LoVo/DX cells after 72 hrs by inverted microscopy; type: functional
# Method in brief: (§1)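 Cells seeded at 2×10^4 cells/well in MEM10FCS containing compound at the test concentrations and exposed continuously for 72 h at 37 °C, 10% CO₂, 98% humidity. Untreated control wells were counted daily to confirm exponential growth. Cells were stained with crystal violet and inspected by inverted microscope, and inhibition was judged against controls. GI50 (50% growth inhibition) is the mean of duplicate wells.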
# [2] = tested on: HeLa; assay: Growth inhibition against human HeLa cells after 72 hrs by inverted microscopy; type: functional; method in brief: as §1
# [3] = tested on: LoVo; assay: Growth inhibition against human LoVo cells after 72 hrs by inverted microscopy; type: functional; method in brief: as §1
# [4] = Growth inhibition against human IGROV-ET cells after 72 hrs by inverted microscopy; type: functional; method in brief: as §1
# [5] = Growth inhibition against human IGROV cells after 72 hrs by inverted microscopy; type: functional; method in brief: as §1
# [6] = tested on: HT-29; assay: Growth inhibition against human HT-29 cells after 72 hrs by inverted microscopy; type: functional; details: HT-29, 72 h; method in brief: as §1
# [7] = tested on: PANC-1; assay: Growth inhibition against human PANC1 cells after 72 hrs by inverted microscopy; type: functional; details: PANC-1, 72 h; method in brief: as §1
# [8] = tested on: K562; assay: Growth inhibition against human K562 cells after 72 hrs by inverted microscopy; type: functional; details: K562, 72 h; method in brief: as §1
# [9] = tested on: Plasmodium falciparum; assay: Antiplasmodial activity against chloroquine-resistant Plasmodium falciparum W2 infected in human erythrocytes assessed as inhibition of parasite growth after 24 hrs by [3H]hypoxanthine incorporation assay; type: functional, organism-based
# Method in brief: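 Ring-stage parasites, sorbitol-synchronised, in human O-negative erythrocytes in RPMI with 10% human plasma; plated at 1% parasitemia, 1% haematocrit. Compounds diluted from DMSO stocks in hypoxanthine-free medium, final DMSO 0.002%. After 24 h, [3H]-hypoxanthine (0.5 μCi/well) added for another 18 h at 37 °C. Incorporation compared with drug-free controls, IC50 by linear interpolation. Three experiments, each in triplicate.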
# [10] = Selectivity index, ratio of CC50 for human HepG2 cells to IC50 for chloroquine-resistant Plasmodium falciparum W2 infected in human erythrocytes; type: functional
# Method in brief: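 HepG2 hepatoma cells in RPMI1640 with 5% FBS, 4×10^4 cells/well, allowed 18 h at 37 °C. Four serial dilutions from 1000 µg/mL, final DMSO 0.01%, in triplicate, for 24 h at 37 °C. Cytotoxic concentration taken from the dose–response curve, then divided by the antiplasmodial IC50.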
# [11] = Cytotoxicity against human HepG2 cells after 24 hrs by MTT assay; type: cell-based
# Method in brief: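 Hep G2A16 hepatoma cells kept in RPMI1640 with 5% FBS and gentamicin, trypsinised and plated at 4×10^4 cells/well, then left 18 h at 37 °C before dosing. Compounds were given in triplicate at four serial-dilution concentrations starting at 1000 µg/mL, with final DMSO 0.01%, for 24 h at 37 °C. MTT (6 mg/mL in PBS) was added for 1 h 30 min, solubilised in DMSO and read at 570 nm. Cytotoxic concentration was taken from the dose–response curve.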
# [12] = Toxicity in RBC (unknown origin) assessed as hemolysis at 139 uM; type: cell-based; details: erythrocyte
SMILES,GI50 [1] [µM],GI50 [2] [µM],GI50 [3] [µM],GI50 [4] [µM],GI50 [5] [µM],GI50 [6] [µM],GI50 [7] [µM],GI50 [8] [µM],IC50 [9] [µM],Ratio CC50/IC50 [10],CC50 at 24 h [11] [µM],Activity [12]
COC(=O)[C@]1(C)CCC[C@@]2(C)[C@@H]3CC[C@@H]4C[C@@]3(CC[C@@H]21)C[C@@H]4CO,> 9.02,> 9.02,> 9.02,7.23,> 9.02,> 9.02,> 9.02,> 9.02,,,,
COC(=O)[C@]1(C)CCC[C@]2(C)[C@@H]1CC[C@@]13C[C@H](C[C@H]4O[C@]412)[C@@]1(CO1)C3,> 8.66,> 8.66,> 8.66,> 8.66,> 8.66,> 8.66,> 8.66,> 8.66,10.4,119.1,1240,
COC(=O)[C@]1(C)CCC[C@]2(C)[C@@H]1CC[C@@]13C[C@H](C[C@H]4O[C@]412)[C@]1(CO1)C3,> 8.66,> 8.66,> 8.66,> 8.66,> 8.66,> 8.66,> 8.66,> 8.66,6.9,117.4,810,Toxic
C=C1[C@H]2CC[C@H]3[C@]4(C)CCC[C@@](C)(C(=O)OC)[C@H]4CC[C@]3(C2)[C@H]1O,> 9.02,7.04,8.21,> 9.02,7.52,7.4,> 9.02,> 9.02,8.4,,,
C=C1C[C@@]23CC[C@H]4[C@@](C)(CCC[C@@]4(C)C(=O)OC)[C@@H]2CC[C@H]1C3,> 9.48,> 9.48,> 9.48,> 9.48,8.44,> 9.48,> 9.48,> 9.48,8.2,3.9,32.2,
COC(=O)[C@]1(C)CCC[C@@]2(C)[C@@H]3CC[C@H]4C[C@]3(C=C4C)CC[C@@H]21,> 9.48,> 9.48,> 9.48,> 9.48,> 9.48,> 9.48,> 9.48,> 9.48,8.8,5.1,44.9,
COC(=O)[C@]1(C)CCC[C@@]2(C)[C@@H]3CC[C@H]4C[C@@]3(CC[C@@H]21)C[C@]41CO1,> 9.02,> 9.02,> 9.02,> 9.02,> 9.02,> 9.02,> 9.02,> 9.02,9.6,11.5,111,
C[C@@]1(C(=O)O)CCC[C@@]2(C)C3=CC[C@H]4C[C@@]3(CC[C@H]12)C[C@]41CO1,> 9.48,> 9.48,> 9.48,> 9.48,> 9.48,> 9.48,> 9.48,> 9.48,,,,
COC(=O)[C@]1(C)CCC[C@@]2(C)[C@@H]3CC[C@H]4C[C@@]3(CC[C@@H]21)[C@@H](O)[C@@H]4C,> 9.02,> 9.02,> 9.02,> 9.02,8.34,> 9.02,> 9.02,> 9.02,34.7,,,
COC(=O)[C@]1(C)CCC[C@@]2(C)[C@@H]3[C@H](O)C[C@H]4C[C@@]3(CC[C@@H]21)C[C@@H]4CO,> 8.56,> 8.56,> 8.56,> 8.56,> 8.56,> 8.56,> 8.56,> 8.56,> 143,,,
COC(=O)[C@]1(C)CCC[C@@]2(C)[C@@H]3[C@@H](O)C[C@H]4C[C@@]3(CC[C@@H]21)C[C@@H]4CO,> 8.56,> 8.56,> 8.56,> 8.56,> 8.56,> 8.56,> 8.56,> 8.56,> 143,,,
COC(=O)[C@]1(C)CCC[C@@]2(C)[C@@H]3CC[C@H]4C[C@@]3(CC[C@@H]21)C[C@H]4C=O,> 9.02,> 9.02,> 9.02,> 9.02,> 9.02,> 9.02,> 9.02,> 9.02,,,,
COC(=O)[C@]1(C)CCC[C@@]2(C)[C@@H]3CC[C@H]4C[C@@]3(CC[C@@H]21)C[C@@H]4C=O,> 9.02,> 9.02,8.69,> 9.02,> 9.02,> 9.02,> 9.02,8.18,,,,
C[C@@]1(C(=O)O)CCC[C@@]2(C)C3=CC[C@@H]4C[C@@]3(CC[C@H]12)CC4=O,,,,,,,,,> 157,,,
COC(=O)[C@]1(C)CCC[C@@]2(C)[C@@H]3CC[C@H]4C[C@@]3(CC[C@@H]21)C[C@@H]4C(=O)O,,,,,,,,,> 144,,,
COC(=O)[C@]1(C)CCC[C@@]2(C)[C@@H]3CC[C@H]4C[C@@]3(CC[C@@H]21)C[C@@H]4C1NCCCN1,,,,,,,,,5.4,,,
COC(=O)[C@]1(C)CCC[C@@]2(C)C3=CC[C@H]4C[C@@]3(CC[C@H]12)CC4CO (mixture of isomers),> 9.02,> 9.02,> 9.02,> 9.02,> 9.02,> 9.02,> 9.02,> 9.02,33.1,,,
CCN(CC)CCCC(C)Nc1ccnc2cc(Cl)ccc12 (configuration not stated) [CHLOROQUINE],,,,,,,,,,,504,
COc1cccc2c1C(=O)c1c(O)c3c(c(O)c1C2=O)C[C@@](O)(C(=O)CO)C[C@@H]3O[C@H]1C[C@H](N)[C@H](O)[C@H](C)O1 [DOXORUBICIN HYDROCHLORIDE],2.21,0.17,0.24,6.17,0.11,0.15,0.24,0.17,,,,
C=C1C[C@@]23CC[C@@H]4[C@](C)(C(=O)O)CCC[C@@]4(C)C2=CC[C@@H]1C3 [GRANDIFLORENIC ACID],,,,,,,,,23.3,,,
C=C1C[C@@]23CC[C@H]4[C@@](C)(CCC[C@@]4(C)C(=O)O)[C@@H]2CC[C@@H]1C3 [KAURENOIC ACID],> 9.92,> 9.92,> 9.92,> 9.92,> 9.92,> 9.92,> 9.92,> 9.92,21.1,9.1,192,
